Measurements taken from ChEMBL document CHEMBL1255284, “Aspergillus section Fumigati: antifungal susceptibility patterns and sequence-based identification” (2008).
≈ marks a conversion by molar mass, not a printed value.

Tests used:
[1] = system: Aspergillus lentulus; experiment: Antimicrobial activity against Aspergillus lentulus isolate CNM-CM-4387 obtained from sputum of patient after 48 hrs by broth microdilution method; assay type: functional; conditions: isolate CNM-CM-4387, 48 h
Procedure, shortened: (§1)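 CLSI M38-A broth microdilution with modifications: RPMI 1640 with L-glutamine, 2% glucose, buffered to pH 7 with 0.165 M MOPS. Inoculum of 1 × 10^5 to 5 × 10^5 CFU/ml from 3- to 5-day-old cultures. Incubated 35°C, 48 h, humid. Visual reading with a mirror. MIC is complete growth inhibition; echinocandin MEC is hyphal morphological alteration. Azoles 8 to 0.015 μg/ml; others 16 to 0.03 μg/ml.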

[2] = system: Neosartorya hiratsukae; experiment: Antimicrobial activity against Neosartorya hiratsukae isolate CNM-CM-3764 obtained from oropharyngeal exudate of patient after 48 hrs by broth microdilution method; assay type: functional; conditions: Aspergillus hiratsukae, isolate CNM-CM-3764, 48 h; procedure, shortened: as §1
[3] = system: Neosartorya hiratsukae; experiment: Antimicrobial activity against Neosartorya hiratsukae isolate CNM-CM-4328 obtained from cornea of patient after 48 hrs by broth microdilution method; assay type: functional; conditions: Aspergillus hiratsukae, isolate CNM-CM-4328, Cornea; procedure, shortened: as §1
[4] = system: Neosartorya pseudofischeri; experiment: Antimicrobial activity against Neosartorya pseudofischeri isolate CNM-CM-4060 obtained from sputum of patient after 48 hrs by broth microdilution method; assay type: functional; conditions: Aspergillus thermomutatus
Procedure, shortened: (§2)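 CLSI M38-A broth microdilution with modifications: RPMI 1640 with L-glutamine, MOPS-buffered to pH 7, plus 2% glucose. Inoculum 1 × 10^5 to 5 × 10^5 CFU/ml from 3–5-day cultures. Incubated at 35°C for 48 h, humid. Read visually with a mirror. MIC = complete growth inhibition; echinocandin MEC = altered hyphal morphology. QC strain A. fumigatus ATCC 2004305.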

[5] = system: Aspergillus lentulus; experiment: Antimicrobial activity against Aspergillus lentulus isolate CNM-CM-3537 obtained from sputum of patient after 48 hrs by broth microdilution method; assay type: functional; conditions: isolate CNM-CM-3537, 48 h; procedure, shortened: as §1
[6] = system: Aspergillus fumigatiaffinis; experiment: Antimicrobial activity against Aspergillus fumigatiaffinis isolate CNM-CM-2280 obtained from sputum of patient after 48 hrs by broth microdilution method; conditions: isolate CNM-CM-2280, 48 h
[7] = system: Aspergillus fumigatus; experiment: Antimicrobial activity against Aspergillus fumigatus ATCC 2004305 after 48 hrs by broth microdilution method; assay type: functional; conditions: ATCC 2004305, 48 h
[8] = system: Aspergillus lentulus; experiment: Antimicrobial activity against Aspergillus lentulus isolate CNM-CM-4370 obtained from sputum of patient after 48 hrs by broth microdilution method; assay type: functional; conditions: isolate CNM-CM-4370, 48 h; procedure, shortened: as §1
[9] = system: Neosartorya hiratsukae; experiment: Antimicrobial activity against Neosartorya hiratsukae isolate CNM-CM-3303 obtained from skin of patient after 48 hrs by broth microdilution method; assay type: functional; conditions: Aspergillus hiratsukae, isolate CNM-CM-3303, 48 h; procedure, shortened: as §1
[10] = system: Neosartorya pseudofischeri; experiment: Antimicrobial activity against Neosartorya pseudofischeri isolate CNM-CM-2270 obtained from sputum of patient after 48 hrs by broth microdilution method; assay type: functional; conditions: Aspergillus thermomutatus, isolate CNM-CM-2270, 48 h; procedure, shortened: as §2
[11] = system: Neosartorya pseudofischeri; experiment: Antimicrobial activity against Neosartorya pseudofischeri isolate CNM-CM-3914 obtained from nail of patient after 48 hrs by broth microdilution method; assay type: functional; conditions: Aspergillus thermomutatus, isolate CNM-CM-3914, 48 h; procedure, shortened: as §2
[12] = system: Neosartorya hiratsukae; experiment: Antimicrobial activity against Neosartorya hiratsukae isolate CNM-CM-3740 obtained from oropharyngeal exudate of patient after 48 hrs by broth microdilution method; assay type: functional; conditions: Aspergillus hiratsukae, isolate CNM-CM-3740, 48 h; procedure, shortened: as §1
[13] = system: Aspergillus lentulus; experiment: Antimicrobial activity against Aspergillus lentulus isolate CNM-CM-3599 obtained from sputum of patient after 48 hrs by broth microdilution method; assay type: functional; conditions: isolate CNM-CM-3599, 48 h; procedure, shortened: as §1
[14] = system: Neosartorya hiratsukae; experiment: Antimicrobial activity against Neosartorya hiratsukae isolate CNM-CM-3305 obtained from skin of patient after 48 hrs by broth microdilution method; assay type: functional; conditions: Aspergillus hiratsukae, isolate CNM-CM-3305, 48 h; procedure, shortened: as §1
[15] = system: Aspergillus lentulus; experiment: Antimicrobial activity against Aspergillus lentulus isolate CNM-CM-4428 obtained from skin of patient after 48 hrs by broth microdilution method; assay type: functional; conditions: isolate CNM-CM-4428, 48 h; procedure, shortened: as §1
[16] = system: Aspergillus lentulus; experiment: Antimicrobial activity against Aspergillus lentulus isolate CNM-CM-4330 obtained from sputum of patient after 48 hrs by broth microdilution method; assay type: functional; conditions: isolate CNM-CM-4330, 48 h; procedure, shortened: as §1
[17] = system: Aspergillus lentulus; experiment: Antimicrobial activity against Aspergillus lentulus isolate CNM-CM-3134 obtained from sputum of patient after 48 hrs by broth microdilution method; assay type: functional; conditions: isolate CNM-CM-3134, 48 h; procedure, shortened: as §1
[18] = system: Aspergillus lentulus; experiment: Antimicrobial activity against Aspergillus lentulus isolate CNM-CM-4415 obtained from sputum of patient after 48 hrs by broth microdilution method; assay type: functional; conditions: isolate CNM-CM-4415, 48 h; procedure, shortened: as §1
[19] = system: Aspergillus lentulus; experiment: Antimicrobial activity against Aspergillus lentulus isolate CNM-CM-3364 obtained from bronchoalveolar lavage fluid of patient after 48 hrs by broth microdilution method; assay type: functional; conditions: isolate CNM-CM-3364, Lung; procedure, shortened: as §1
[20] = system: Aspergillus lentulus; experiment: Antimicrobial activity against Aspergillus lentulus isolate CNM-CM-1290 obtained from sputum of patient after 48 hrs by broth microdilution method; assay type: functional; conditions: isolate CNM-CM-1290, 48 h; procedure, shortened: as §1
[21] = system: Aspergillus lentulus; experiment: Antimicrobial activity against Aspergillus lentulus isolate CNM-CM-4426 obtained from sputum of patient after 48 hrs by broth microdilution method; assay type: functional; conditions: isolate CNM-CM-4426, 48 h; procedure, shortened: as §1
[22] = system: Aspergillus viridinutans; experiment: Antimicrobial activity against Aspergillus viridinutans isolate CNM-CM-3147 obtained from oropharyngeal exudate of patient after 48 hrs by broth microdilution method; assay type: functional; conditions: isolate CNM-CM-3147, 48 h; procedure, shortened: as §1
[23] = system: Aspergillus fumisynnematus; experiment: Antimicrobial activity against Aspergillus fumisynnematus isolate CNM-CM-4063 obtained from bronchoalveolar aspirate of patient after 48 hrs by broth microdilution method; assay type: functional; conditions: isolate CNM-CM-4063, Lung; procedure, shortened: as §1
[24] = system: Aspergillus lentulus; experiment: Antimicrobial activity against Aspergillus lentulus isolate CNM-CM-4420 obtained from nail of patient after 48 hrs by broth microdilution method; assay type: functional; conditions: isolate CNM-CM-4420, 48 h; procedure, shortened: as §1
[25] = system: Aspergillus lentulus; experiment: Antimicrobial activity against Aspergillus lentulus isolate CNM-CM-3538 obtained from sputum of patient after 48 hrs by broth microdilution method; assay type: functional; conditions: isolate CNM-CM-3538, 48 h; procedure, shortened: as §1
[26] = system: Aspergillus viridinutans; experiment: Antimicrobial activity against Aspergillus viridinutans isolate CNM-CM-4518 obtained from nail of patient after 48 hrs by broth microdilution method; assay type: functional; conditions: isolate CNM-CM-4518, 48 h; procedure, shortened: as §1
[27] = system: Aspergillus fumigatiaffinis; experiment: Antimicrobial activity against Aspergillus fumigatiaffinis isolate CNM-CM-3227 obtained from bronchoalveolar lavage fluid of patient after 48 hrs by broth microdilution method; conditions: isolate CNM-CM-3227, Lung
[28] = system: Neosartorya pseudofischeri; experiment: Antimicrobial activity against Neosartorya pseudofischeri isolate CNM-CM-3769 obtained from sputum of patient after 48 hrs by broth microdilution method; assay type: functional; conditions: Aspergillus thermomutatus; procedure, shortened: as §2
[29] = system: Aspergillus lentulus; experiment: Antimicrobial activity against Aspergillus lentulus isolate CNM-CM-3583 obtained from sputum of patient after 48 hrs by broth microdilution method; assay type: functional; conditions: isolate CNM-CM-3583, 48 h; procedure, shortened: as §1

Structure (SMILES): CC[C@H](C)C[C@H](C)CCCCCCCCC(=O)N[C@H]1C[C@@H](O)[C@@H](NCCN)NC(=O)[C@@H]2[C@@H](O)CCN2C(=O)[C@H]([C@H](O)CCN)NC(=O)[C@H]([C@H](O)[C@@H](O)c2ccc(O)cc2)NC(=O)[C@@H]2C[C@@H](O)CN2C(=O)[C@H]([C@@H](C)O)NC1=O [CASPOFUNGIN]
- minimal effective concentration ([1]; read-out: MEC): 0.25 µg/mL
- minimal effective concentration ([2]; read-out: MEC): 0.26 µg/mL
- minimal effective concentration ([3]; read-out: MEC): 0.03 µg/mL
- minimal effective concentration ([4]; read-out: MEC): 0.62 µg/mL
- minimal effective concentration ([5]; read-out: MEC): 0.42 µg/mL
- minimal effective concentration ([6]; read-out: MEC): 1.3 µg/mL
- minimal effective concentration ([7]; read-out: MEC): 0.12 µg/mL
- minimal effective concentration ([8]; read-out: MEC): 0.91 µg/mL
- minimal effective concentration ([9]; read-out: MEC): 0.34 µg/mL
- minimal effective concentration ([10]; read-out: MEC): 0.51 µg/mL
- minimal effective concentration ([11]; read-out: MEC): 1 µg/mL
- minimal effective concentration ([12]; read-out: MEC): 0.66 µg/mL
- minimal effective concentration ([13]; read-out: MEC): 0.26 µg/mL
- minimal effective concentration ([14]; read-out: MEC): 0.03 µg/mL
- minimal effective concentration ([15]; read-out: MEC): 0.29 µg/mL
- minimal effective concentration ([16]; read-out: MEC): 1.2 µg/mL
- minimal effective concentration ([17]; read-out: MEC): 0.38 µg/mL
- minimal effective concentration ([18]; read-out: MEC): 0.25 µg/mL
- minimal effective concentration ([19]; read-out: MEC): 0.18 µg/mL
- minimal effective concentration ([20]; read-out: MEC): 0.28 µg/mL
- minimal effective concentration ([21]; read-out: MEC): 0.22 µg/mL
- minimal effective concentration ([22]; read-out: MEC): 0.67 µg/mL
- minimal effective concentration ([23]; read-out: MEC): 0.5 µg/mL
- minimal effective concentration ([24]; read-out: MEC): 0.33 µg/mL
- minimal effective concentration ([25]; read-out: MEC): 0.11 µg/mL
- minimal effective concentration ([26]; read-out: MEC): 1 µg/mL
- minimal effective concentration ([27]; read-out: MEC): 0.16 µg/mL
- minimal effective concentration ([28]; read-out: MEC): 0.12 µg/mL
- minimal effective concentration ([29]; read-out: MEC): 1 µg/mL

Structure (SMILES): CN(C/C=C/C#CC(C)(C)C)Cc1cccc2ccccc12 [TERBINAFINE]
- MIC [1]: 0.5 µg/mL (≈ 1.72 µM)
- MIC [2]: 0.25 µg/mL (≈ 0.858 µM)
- MIC [3]: 0.09 µg/mL (≈ 0.309 µM)
- MIC [4]: 0.5 µg/mL (≈ 1.72 µM)
- MIC [5]: 1 µg/mL (≈ 3.43 µM)
- MIC [6]: 1.66 µg/mL (≈ 5.7 µM)
- MIC [7]: 2 µg/mL (≈ 6.86 µM)
- MIC [8]: 0.5 µg/mL (≈ 1.72 µM)
- MIC [9]: 0.09 µg/mL (≈ 0.309 µM)
- MIC [10]: 1 µg/mL (≈ 3.43 µM)
- MIC [11]: 0.5 µg/mL (≈ 1.72 µM)
- MIC [12]: 0.2 µg/mL (≈ 0.686 µM)
- MIC [13]: 1 µg/mL (≈ 3.43 µM)
- MIC [14]: 0.06 µg/mL (≈ 0.206 µM)
- MIC [15]: 0.66 µg/mL (≈ 2.26 µM)
- MIC [16]: 0.5 µg/mL (≈ 1.72 µM)
- MIC [17]: 1.75 µg/mL (≈ 6 µM)
- MIC [18]: 0.5 µg/mL (≈ 1.72 µM)
- MIC [19]: 0.5 µg/mL (≈ 1.72 µM)
- MIC [20]: 1.33 µg/mL (≈ 4.56 µM)
- MIC [21]: 0.83 µg/mL (≈ 2.85 µM)
- MIC [22]: 1.2 µg/mL (≈ 4.12 µM)
- MIC [23]: 1.66 µg/mL (≈ 5.7 µM)
- MIC [24]: 1 µg/mL (≈ 3.43 µM)
- MIC [25]: 1 µg/mL (≈ 3.43 µM)
- MIC [26]: 0.75 µg/mL (≈ 2.57 µM)
- MIC [27]: 1.4 µg/mL (≈ 4.8 µM)
- MIC [28]: 1.33 µg/mL (≈ 4.56 µM)
- MIC [29]: 1.25 µg/mL (≈ 4.29 µM)
